Source: ChEMBL document CHEMBL1123355, “Activity of N-methyl-alpha- and -beta-funaltrexamine at opioid receptors” (1986)

Species: Cavia porcellus
Assay: Beta-Funaltrexamine antagonism of morphine agonism in the presence of compound was determined in Guinea pig ileum at concentration of 20 nM
Format: functional
Procedure, shortened: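 Guinea pig ileum protection assay. The protector was added to the tissue 10 min before 20 nM β-FNA, which was applied for 30 min. The tissue was then washed 30 times with intermittent chasing by 500 nM naloxone. The result is the morphine IC50 in treated tissue divided by the morphine IC50 in control tissue of the same preparation, given with SE and n.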

Q: With `O=C1CC[C@@]2(O)[C@H]3Cc4ccc(O)c5c4[C@@]2(CCN3CC2CC2)[C@H]1O5` [NALTREXONE] as the compound, how does the IC50 ratio read?
A: Its IC50 ratio is 2.1.
